Assay results as given in ChEMBL document CHEMBL4251706, “Elimination of HIV-1 Latently Infected Cells by Gnidimacrin and a Selective HDAC Inhibitor” (ACS Med Chem Lett, 2018).
The source made the active and inactive calls. The rule behind the calls is not given here.

Legend:
[1] = test system: Human immunodeficiency virus 1; experiment: Reactivation of latent HIV1 infected in human J-Lat A2 cells assessed as increase in GFP positive cells at 0.5 nM after 72 hrs by flow cytometric analysis; type: functional, organism-based
How it was run: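 J-Lat (A2) cells express GFP on latent HIV-1 activation; 1x10^6 cells/well incubated with LRA(s), alone or in pairs (HDAC inhibitor TPB 0.3 µM or TPyB 1.0 µM), at 37 °C for 72 h; GFP+ cell frequency by flow cytometry; two independent experiments, one-tailed t-test.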

[2] = test system: Human immunodeficiency virus 1; experiment: Reactivation of latent HIV1 infected in human U1 cells assessed as increase in p24 production after 48 hrs by ELISA relative to vorinostat; type: functional
How it was run: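 U1 cells at 2x10^5 cells/ml incubated with a range of concentrations at 37 °C for 48 h. Supernatant p24 measured by HIV p24 ELISA. EC50 ± SD derived from 3 independent experiments.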

[3] = Cytotoxicity against human U937 cells assessed as reduction in cell viability after 48 hrs by CellTiter-Glo luminescent cell viability assay; type: cell-based, U-937
How it was run: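 U937 cells (HIV-1-negative parental line of U1) at 2x10^5 cells/ml exposed to a range of concentrations for 48 h at 37 °C. Viability read by CellTiter-Glo luminescence. CC50 ± SD derived from 3 independent experiments.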

[4] = Cytotoxicity against human J-Lat (A2) cells assessed as effect on cell viability at 0.5 nM after 72 hrs by flow cytometric analysis; type: cell-based; conditions: 0.0005 µM
How it was run: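 J-Lat (A2) cells, 1x10^6 cells/well, exposed to LRA(s) at 37 °C for 72 h; percent viable cells read by flow cytometry, two independent experiments.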

[5] = Selectivity index, ratio of CC50 for human U937 cells to EC50 for reactivation of latent HIV1 infected in human U1 cells; conditions: U937 cells (CC50) and latent HIV-1 infected U1 cells (EC50)
[6] = test system: Human immunodeficiency virus 1; experiment: Reactivation of latent HIV1 infected in human U1 cells assessed as increase in p24 production after 48 hrs by ELISA; type: functional, organism-based; conditions: Human immunodeficiency virus 1, U1, 48 h; read-out: EC50

Compound	Activity [1]	fold change (FC) [2]	CC50 at 48 h [3]	Activity [4]	selectivity ratio [5]	EC50 [6]
C/C=C(/C)C(=O)O[C@H]1C(C)=C[C@]23C(=O)[C@@H](C=C(CO)[C@@H](O)[C@]12O)[C@H]1[C@@H](C[C@H]3C)C1(C)C [INGENOL MEBUTATE]	Active	9.7	> 200 nM	Non-Toxic	> 42	4.8 nM
C/C=C1\NC(=O)[C@H]2CSSCC/C=C/[C@H](CC(=O)N[C@H](C(C)C)C(=O)N2)OC(=O)[C@H](C(C)C)NC1=O [ROMIDEPSIN]			0.73 nM		0.66	
O=C(CCCCCCC(=O)Nc1ccccc1)NO [VORINOSTAT]			780 nM			
